Bioassay records as filed in PubChem BioAssay.
CAL PDZ FP-1 – inhibitors of human CAL PDZ peptide binding. Q9HD26. inhibition, % at 24.9 µM. purified CAL PDZ, TMR-peptide fluorescence polarization, 1 h. actives 0.92% (n = 300,000);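 active means mean inhibition of at least 30% with at least half of replicates also reaching 30%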;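 further: 0% = DMSO neutral control and 100% = excess unlabeled competitor peptide PRC23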
ARNT-TACC3 inh – ARNT/TACC3 interaction disruption | Q9Y6A5 | actives 0.66% (n = 390,000) | AID 623870 | inhibition, % at 9.99 µM | AlphaScreen His-ARNT PAS-B/GST-TACC3 binding, luminescence; TACC3 fragment carries E629A point mutation;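 active means mean inhibition of replicates at least 50% and at least half of replicates each reaching 50%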;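 further: 0% = complete ARNT plus TACC3 wells and 100% = ARNT alone without TACC3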
CAL PDZ FP-2 – human CAL PDZ-peptide interaction inhibition; AID 504414; inhibition, % at 20 µM; actives 0.02% (n = 330,000); Q9HD26; purified CAL PDZ, TMR-peptide fluorescence polarization, 1 h;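 active means highest replicate inhibition of at least 40%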;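 further: plate controls were DMSO neutral control wells for no effect and unlabeled competitor peptide control wells for full effect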
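Read-out basis: mP drop reported as inhibition | Assay system: Tagged CAL PDZ protein CerCALP, purified | Benchmarks: Unlabelled peptide for full inhibition, DMSO wells as neutral | Schedule: 1 h incubation at room temperature before polarization reading | Buffer or medium: Sodium phosphate/NaCl buffer pH 7.4 with TCEP, IgG, Thesit | Doses: Single point, 20 µM | Measured by: Fluorescence polarization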
Active calls of the source: *; / = no result shown; + = active, no number. Sampled rows, rich in hits. Any-hit rate of the full collection: about 1.2%.

SMILES | CAL PDZ FP-1 | ARNT-TACC3 inh | CAL PDZ FP-2
C[C@H](CO)N1C[C@H](C)[C@H](CN(C)Cc2ccc(C(F)(F)F)cc2)Oc2ccc(NC(=O)CCC(F)(F)F)cc2C1=O | / | 0 | /
O=C(C[C@H]1C[C@H]2c3cc(NC(=O)NC4CCCC4)ccc3O[C@H]2[C@@H](CO)O1)NC1CCCCC1 | / | -7 | /
CC(=O)N(C)C[C@H]1Oc2cc(C3=CCCC3)ccc2S(=O)(=O)N([C@H](C)CO)C[C@H]1C | / | 2 | /
CCOc1cc(/C=C2/N=C(C)C(C(=O)OC)=C2O)ccc1O | / | 0 | 0
Cc1cc(=O)[nH]c2c(N=Nc3ccc(O)cc3)c(N)nn12 | 0 | 47* | -1
COc1ccc(-c2nc3ccccc3o2)cc1OC | -4 | -4 | 44*
CCSc1nnc(NC(=O)C2CC2c2ccccc2)s1 (stereo not drawn) | -1 | / | -2
C[C@H](O)C#Cc1ccc2c(c1)O[C@@H](CN(C)Cc1ccccc1)[C@@H](C)CN([C@H](C)CO)S2(=O)=O | / | -5 | /
O=C([C@@H]1[C@@H](CO)[C@@H]2Cn3c(ccc(-c4ccccc4)c3=O)[C@@H]2N1CCC(F)(F)F)N1CCOCC1 | / | -9 | /
O=C(N/N=C/c1c[nH]c2ccccc12)c1ccccc1 | 37* | 3 | 0
O=C(Cc1ccc([N+](=O)[O-])cc1)NCc1ccccn1 | 76* | 2 | -1
COc1ccc(S(=O)(=O)N(C)C[C@@H]2Oc3ccc(NC(=O)CCN4CCOCC4)cc3C(=O)N([C@@H](C)CO)C[C@H]2C)cc1 | / | -9 | /
COc1ccc(C(N)c2nccc3cc(OC)c(OC)cc23)cc1OC (stereo not drawn) | 2 | 72* | -1
Cc1ccc(/C=N\NC(=O)Cn2c(C)nc3ccccc32)o1 | -4 | -2 | -2
COc1ccc(CN(C)C[C@H]2OCCCC[C@H](C)Oc3ccc(NC(=O)CCCN(C)C)cc3C(=O)N([C@@H](C)CO)C[C@@H]2C)cc1 | / | -4 | /
CCN=C1S/C(=C\c2cn(C(C)=O)nc2-c2ccccc2)C(=O)N1CC | 1 | 0 | -2
COc1ccccc1CNC(=O)C[C@H]1CC[C@@H]2[C@H](COC[C@H](O)CN2Cc2cccc(-c3ccncc3)c2)O1 | / | 2 | /
CCN(CC)C(=O)CN1C(=O)c2cccc3cccc1c23 | 37* | -13 | /
O=c1cnnc(N/N=C/C2CC=CCC2)[nH]1 (stereo not drawn) | 4 | 65* | -1
Cc1ccc(NC(=S)NNC(=O)c2nn(C)cc2Cl)cc1 | -3 | 29 | /
C[C@H](CO)N1C[C@H](C)[C@H](CN(C)C(=O)Nc2cccc3ccccc23)Oc2ccc(NC(=O)C3CCCCC3)cc2CC1=O | / | -1 | /
CC(=O)c1cnc2nc(SCc3ccc(Cl)cc3)nn2c1C | 178* | 1 | /
CN1CCN(C(=O)C[C@H]2C[C@H]3c4cc(NC(=O)C5CCOCC5)ccc4O[C@H]3[C@@H](CO)O2)CC1 | / | -12 | /
C[C@H]1CN([C@@H](C)CO)C(=O)c2cccc(NS(C)(=O)=O)c2O[C@H]1CN(C)C(=O)Nc1ccc2c(c1)OCO2 | / | 3 | /
Cn1c(=N)n(CC(=O)c2ccc(Br)s2)c2ccccc21 | -6 | -10 | /
SMILES | CAL PDZ FP-1 | ARNT-TACC3 inh | CAL PDZ FP-2
CO[C@H]1CN(C)C(=O)c2cc(NS(=O)(=O)c3c(C)noc3C)ccc2OC[C@H](C)NC[C@H]1C | / | 0 | /
C[C@@H]1CN([C@H](C)CO)S(=O)(=O)c2ccc(-c3cncnc3)cc2O[C@H]1CN(C)C | / | -8 | /
Cc1ccc(S(=O)(=O)N[C@H]2C=C[C@@H](CC(=O)NC3CCCCC3)O[C@@H]2CO)cc1 | / | -6 | /
COc1cc(CN2CCC(CO)(CCOc3ccccc3)CC2)cc(OC)c1 | 5 | -9 | 0
COc1cc(OC)cc(C(=O)NCC2CCCN(C(=O)c3oc(C)cc3C)C2)c1 (stereo not drawn) | 46* | -12 | -1
CO[C@H]1CN(C)C(=O)c2ccc(NC(C)=O)cc2OC[C@@H](C)N(Cc2ccncc2)C[C@@H]1C | / | 5 | /
COc1ccccc1-c1nnc(NC(=O)c2ccc(S(=O)(=O)N(C)C)cc2)o1 | 3 | 57* | -3
C[C@H]1CN([C@@H](C)CO)C(=O)c2cccc(NC(=O)c3ccc(-c4nccs4)cc3)c2O[C@H]1CN(C)C(=O)Nc1ccc2c(c1)OCO2 | / | 7 | /
CCOc1ccccc1Nc1nc(N)nc(CSc2nccc(C)n2)n1 | -7 | 3 | /
COc1ccc(NC(=O)Nc2ccc3c(c2)C(=O)N([C@H](C)CO)C[C@H](C)[C@@H](CN(C)C(=O)c2ccccc2)OCCCC[C@@H](C)O3)cc1 | / | 2 | /
O=C(NCCCn1ccnc1)C(=O)NC1CCCCC1 | 3 | 1 | -1
CCN(Cc1ccc(N(C)C)cc1)C(C)C(=O)Nc1ccc(S(=O)(=O)N2CCCC2)cc1 (stereo not drawn) | 60* | / | -1
COc1ccc(C(N)=O)c(OCC(=O)Nc2cc(C)on2)c1 | 39* | -1 | 0
C/C(=N\Nc1ccc(Cl)c(C(=O)O)c1)c1ccccn1 | 0 | 14 | -1
O=C(CNc1cccc(S(=O)(=O)N2CCCCCC2)c1)Nc1cccc([N+](=O)[O-])c1 | 5 | 50* | 0
O=C(OCc1ccccc1)c1cnc(Cl)c(Cl)c1 | 3 | -3 | -1
COC(=O)c1c(N2C(=O)[C@H]3[C@@H](C2=O)[C@]2(C(=O)Nc4c(C)cc(C)cc42)N2CCC[C@@H]32)sc(C)c1C | 66* | 3 | 0
Cc1ccccc1NC(=O)CSc1n[nH]c(-c2ccccn2)n1 | -3 | 64* | -3
C[C@@H]1CN([C@@H](C)CO)C(=O)c2cc(NS(=O)(=O)c3ccc(Cl)cc3)ccc2O[C@@H]1CN(C)CC1CC1 | / | -4 | /
O=C(COC(=O)c1ccccn1)Nc1ncc(C(F)(F)F)cc1Cl | -3 | 26 | /
CCC(C)NCCOCCOc1ccc(C)cc1Br (stereo not drawn) | 7 | -5 | 1
Nc1c(N(CCC2=CCCCC2)C(=O)COc2ccc([N+](=O)[O-])cc2)c(=O)[nH]c(=O)n1Cc1ccccc1 | 56* | 3 | -1
CCOc1ccc(S(=O)(=O)NC(C)C(=O)NCc2ccc3c(c2)OCO3)cc1 (stereo not drawn) | 76* | 1 | 0
C[C@@H]1CN([C@@H](C)CO)C(=O)CCCn2cc(nn2)CO[C@@H]1CN(C)Cc1ccc(C(=O)Nc2ccccc2N)cc1 | / | 11 | /
Cc1cc(NC(=O)CN(C)S(=O)(=O)c2cccc(Cl)c2)no1 | 112* | 1 | 0
COc1ccc(-c2c(C)nn3c(N)c(-c4ccccc4)cnc23)cc1OC | -4 | -1 | 0
